Data: ChEMBL document CHEMBL2016555, “4-Methoxy-N-[2-(trifluoromethyl)biphenyl-4-ylcarbamoyl]nicotinamide: A Potent and Selective Agonist of S1P1” (ACS Med Chem Lett, 2011)
Values after ≈ are worked out from the molar mass of the structure shown.

Experiments:
[1] = Solubility of the compound in simulated intestinal fluid; assay type: physicochemical
[2] = molecular target: T1, Sphingosine 1-phosphate receptor 1 (Homo sapiens, UniProt P21453); experiment: Agonist activity at human S1P1 expressed in U2OS cells coexpressing eGFP assessed as receptor internalization after 1 hr by microscopic analysis relative to 1-(4-(6-benzylbenzofuran-2-yl)-3-fluorobenzyl)azetidine-3-carboxylic acid; assay type: functional, cell-based
T1 sequence (P21453 whole entry, the tested form may be a part): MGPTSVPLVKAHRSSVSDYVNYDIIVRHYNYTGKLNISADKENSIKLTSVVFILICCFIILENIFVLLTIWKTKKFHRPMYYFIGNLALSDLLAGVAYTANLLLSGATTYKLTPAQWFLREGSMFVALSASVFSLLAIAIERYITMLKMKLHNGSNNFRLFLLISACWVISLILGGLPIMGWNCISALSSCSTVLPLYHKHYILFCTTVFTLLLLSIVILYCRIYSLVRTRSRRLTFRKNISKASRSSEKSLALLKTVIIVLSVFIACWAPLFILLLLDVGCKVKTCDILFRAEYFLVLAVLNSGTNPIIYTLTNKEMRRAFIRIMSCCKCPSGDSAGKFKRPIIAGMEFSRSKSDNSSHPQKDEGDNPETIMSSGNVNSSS
Method in brief: (§1)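 Human S1P1–eGFP fusion protein expressed in U2OS cells; agonism read as receptor internalization; EC50 derived, efficacy expressed relative to 1-(4-(6-benzylbenzofuran-2-yl)-3-fluorobenzyl)azetidine-3-carboxylic acid at 1.0 μM.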

[3] = Apparent permeability across pig LLC-PK1 cells; assay type: ADME, cell-based, Sus scrofa
Method in brief: (§2)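 Permeability across porcine proximal tubule LLC-PK1 cell monolayers; apparent permeability (Papp) and efflux ratio determined.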

[4] = Solubility of the compound in 0.01 M aqueous HCl; assay type: physicochemical
[5] = molecular target: T1, Sphingosine 1-phosphate receptor 1; experiment: Agonist activity at human S1P1 expressed in U2OS cells coexpressing eGFP assessed as receptor internalization after 1 hr by microscopic analysis; assay type: functional, cell-based; method in brief: as §1
[6] = Intrinsic clearance in rat liver microsomes after 30 mins; assay type: ADME, Microsome; settings: read-out: CLH
[7] = Solubility of the compound in phosphate buffer saline at pH 7.4; assay type: physicochemical; settings: phosphate buffered saline
[8] = Efflux ratio of apparent permeability across pig LLC-PK1 cells; assay type: ADME, cell-based, Sus scrofa; method in brief: as §2
Rattus norvegicus = experiment: Immunosuppressive activity in Lewis rat assessed as change in peripheral lymphocyte count at 1 mg/kg, po after 24 hrs relative to vehicle treated control; assay type: functional
Method in brief: (§3)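 Female Lewis rats (N = 5/group) given one oral dose of 1 mg/kg (20% captisol, 1% HPMC, 1% pluronic F68, pH 2.1 with MSA); blood lymphocyte count and total plasma compound measured at 24 h; POC vs vehicle, ANOVA/Dunnett's test.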

[9] = Plasma concentration in Lewis rat at 1 mg/kg, po at 24 hrs; assay type: ADME, organism-based; set-up: dose 1 mg/kg, route oral; settings: Lewis, plasma; method in brief: as §3

SMILES	solubility [1] [µg/mL]	Efficacy [2] [%]	Papp [3] [×10⁻⁶ cm/s]	solubility [4] [µg/mL]	EC50 [5] [nM]	microsomal CLint [6] [µL/min/mg]	solubility [7] [µg/mL]	efflux ratio [8]	Activity (Rattus norvegicus) [%]	concentration at 24 h [9] [ng/mL]
COc1ccccc1C(=O)NC(=O)Nc1ccc(N2CCCCC2)c(C(F)(F)F)c1	4.1 (≈ 9.73 µM)	120	< 1	3 (≈ 7.12 µM)	13	26	< 1	–	–	–
COc1ccccc1C(=O)NC(=O)Nc1ccc(N2CCCCC2)c(Cl)c1	8.5 (≈ 21.9 µM)	120	< 1	3.6 (≈ 9.28 µM)	230	36	< 1	–	–	–
COc1ccccc1C(=O)NC(=O)Nc1ccc(-c2nccs2)c(C(F)(F)F)c1	12 (≈ 28.5 µM)	130	12	1.1 (≈ 2.61 µM)	38	33	< 1	1.4	-18	1
COc1ccccc1C(=O)NC(=O)Nc1ccc(-c2ccccn2)c(C(F)(F)F)c1	8.5 (≈ 20.5 µM)	110	7.4	28 (≈ 67.4 µM)	13	15	19 (≈ 45.7 µM)	1.1	-14	13
COc1ccccc1C(=O)NC(=O)Nc1ccc(-c2ccccc2)c(C(C)C)c1	24 (≈ 61.8 µM)	120	1.2	< 1	5.4	< 14	< 1	1	3	7
